Experimental data published in ChEMBL document CHEMBL3045357, “DNA adducts as biomarkers for oxidative and genotoxic stress from pesticides in crop plants” (J Agric Food Chem, 2008).

Tests used:
Format in all cases: organism-based
Conditions in all cases: in vivo, other, 336 h
Phaseolus vulgaris [1] = assay: Genotoxicity in Phaseolus vulgaris (bush beans) exposed to compound through spray 4 times over 2 weeks assessed as relative adduct level A5 measured per 10^9 nucleotides using HX-dG internal standard using [32P]labeling based autoradiography relative to untreated control
Summary of the method: (§1)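 Plants (2–6 weeks grown), groups of 2–4, sprayed 4 times over 2 weeks with formulations diluted per label (chlorothalonil 1:256, carbaryl 1:64 in water); controls water-sprayed. DNA from 1 g leaf via DNeasy Maxi kit. 10 µg DNA digested with micrococcal nuclease/spleen phosphodiesterase (4 h, 37 °C), NP1-enriched (45 min, 37 °C), labelled with [γ-32P]ATP/T4 kinase (45 min, 37 °C).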

Cucurbita pepo [2] = assay: Genotoxicity in Cucurbita pepo (pumpkin) exposed to compound through spray 4 times over 2 weeks assessed as relative adduct level A5 measured per 10^9 nucleotides using [32P]labeling based autoradiography relative to untreated control; summary of the method: as §1
Glycine max [3] = assay: Genotoxicity in Glycine max (soybean) exposed to compound through spray 4 times over 2 weeks assessed as HNE-dG adducts measured per 10^9 nucleotides using [32P]labeling based autoradiography (reference value: 2 no unit); summary of the method: as §1
Cucurbita pepo [4] = assay: Genotoxicity in Cucurbita pepo (pumpkin) exposed to compound through spray 4 times over 2 weeks assessed as relative adduct level A6 measured per 10^9 nucleotides using [32P]labeling based autoradiography relative to untreated control; summary of the method: as §1
Cucurbita pepo [5] = assay: Genotoxicity in Cucurbita pepo (pumpkin) exposed to compound through spray 4 times over 2 weeks assessed as relative adduct level A3 measured per 10^9 nucleotides using HX-dG internal standard using [32P]labeling based autoradiography relative to untreated control; summary of the method: as §1
Glycine max [6] = assay: Genotoxicity in Glycine max (soybean) exposed to compound through spray 4 times over 2 weeks assessed as relative adduct level A4 measured per 10^9 nucleotides using [32P]labeling based autoradiography relative to untreated control; summary of the method: as §1
Phaseolus vulgaris [7] = assay: Genotoxicity in Phaseolus vulgaris (bush beans) exposed to compound through spray 4 times over 2 weeks assessed as relative adduct level A6 measured per 10^9 nucleotides using [32P]labeling based autoradiography relative to untreated control; summary of the method: as §1
Glycine max [8] = assay: Genotoxicity in Glycine max (soybean) exposed to compound through spray 4 times over 2 weeks assessed as relative adduct level A1 measured per 10^9 nucleotides using [32P]labeling based autoradiography relative to untreated control; summary of the method: as §1
Glycine max [9] = assay: Genotoxicity in Glycine max (soybean) exposed to compound through spray 4 times over 2 weeks assessed as relative adduct level A2 measured per 10^9 nucleotides using HX-dG internal standard using [32P]labeling based autoradiography relative to untreated control; summary of the method: as §1
Cucurbita pepo [10] = assay: Genotoxicity in Cucurbita pepo (pumpkin) exposed to compound through spray 4 times over 2 weeks assessed as relative adduct level A1 measured per 10^9 nucleotides using [32P]labeling based autoradiography relative to untreated control; summary of the method: as §1
Cucurbita pepo [11] = assay: Genotoxicity in Cucurbita pepo (pumpkin) exposed to compound through spray 4 times over 2 weeks assessed as relative adduct level A4 measured per 10^9 nucleotides using [32P]labeling based autoradiography relative to untreated control; summary of the method: as §1
Vitis vinifera [12] = assay: Genotoxicity in Vitis vinifera exposed to compound through spray 4 times over 2 weeks assessed as relative adduct level A2 measured per 10^9 nucleotides using [32P]labeling based autoradiography relative to untreated control; summary of the method: as §1
Phaseolus vulgaris [13] = assay: Genotoxicity in Phaseolus vulgaris (bush beans) exposed to compound through spray 4 times over 2 weeks assessed as relative adduct level A4 measured per 10^9 nucleotides using HX-dG internal standard using [32P]labeling based autoradiography relative to untreated control; summary of the method: as §1
Cucumis sativus = assay: Genotoxicity in Cucumis sativus (cucumber) exposed to compound through spray 4 times over 2 weeks assessed as relative adduct level A3 measured per 10^9 nucleotides using HX-dG internal standard using [32P]labeling based autoradiography relative to untreated control; summary of the method: as §1
Phaseolus vulgaris [14] = assay: Genotoxicity in Phaseolus vulgaris (bush beans) exposed to compound through spray 4 times over 2 weeks assessed as relative adduct level A3 measured per 10^9 nucleotides using [32P]labeling based autoradiography relative to untreated control; summary of the method: as §1
Cucurbita pepo [15] = assay: Genotoxicity in Cucurbita pepo (pumpkin) exposed to compound through spray 4 times over 2 weeks assessed as relative adduct level A1 measured per 10^9 nucleotides using HX-dG internal standard using [32P]labeling based autoradiography relative to untreated control; summary of the method: as §1
Phaseolus vulgaris [16] = assay: Genotoxicity in Phaseolus vulgaris (bush beans) exposed to compound through spray 4 times over 2 weeks assessed as relative adduct level A6 measured per 10^9 nucleotides using HX-dG internal standard using [32P]labeling based autoradiography relative to untreated control; summary of the method: as §1
Phaseolus vulgaris [17] = assay: Genotoxicity in Phaseolus vulgaris (bush beans) exposed to compound through spray 4 times over 2 weeks assessed as relative adduct level A3 measured per 10^9 nucleotides using HX-dG internal standard using [32P]labeling based autoradiography relative to untreated control; summary of the method: as §1
Vitis vinifera [18] = assay: Genotoxicity in Vitis vinifera exposed to compound through spray 4 times over 2 weeks assessed as relative adduct level A1 measured per 10^9 nucleotides using [32P]labeling based autoradiography relative to untreated control; summary of the method: as §1
Glycine max [19] = assay: Genotoxicity in Glycine max (soybean) exposed to compound through spray 4 times over 2 weeks assessed as relative adduct level A3 measured per 10^9 nucleotides using [32P]labeling based autoradiography relative to untreated control; summary of the method: as §1
Phaseolus vulgaris [20] = assay: Genotoxicity in Phaseolus vulgaris (bush beans) exposed to compound through spray 4 times over 2 weeks assessed as relative adduct level A1 measured per 10^9 nucleotides using HX-dG internal standard using [32P]labeling based autoradiography relative to untreated control; summary of the method: as §1
Glycine max [21] = assay: Genotoxicity in Glycine max (soybean) exposed to compound through spray 4 times over 2 weeks assessed as relative adduct level A6 measured per 10^9 nucleotides using HX-dG internal standard using [32P]labeling based autoradiography relative to untreated control; summary of the method: as §1
Glycine max [22] = assay: Genotoxicity in Glycine max (soybean) exposed to compound through spray 4 times over 2 weeks assessed as relative adduct level A2 measured per 10^9 nucleotides using [32P]labeling based autoradiography relative to untreated control; summary of the method: as §1
Glycine max [23] = assay: Genotoxicity in Glycine max (soybean) exposed to compound through spray 4 times over 2 weeks assessed as relative adduct level A6 measured per 10^9 nucleotides using [32P]labeling based autoradiography relative to untreated control; summary of the method: as §1
Cucurbita pepo [24] = assay: Genotoxicity in Cucurbita pepo (pumpkin) exposed to compound through spray 4 times over 2 weeks assessed as relative adduct level A2 measured per 10^9 nucleotides using HX-dG internal standard using [32P]labeling based autoradiography relative to untreated control; summary of the method: as §1

N#Cc1c(Cl)c(Cl)c(Cl)c(C#N)c1Cl [CHLOROTHALONIL]
Activity (Phaseolus vulgaris [1]): 4410 cpm | Activity (Cucurbita pepo [2]): 63 | Activity (Glycine max [3]): 160 | Activity (Cucurbita pepo [4]): 1409 | Activity (Cucurbita pepo [5]): 3033 cpm | Activity (Glycine max [6]): 134 | Activity (Phaseolus vulgaris [7]): 174 | Activity (Glycine max [8]): 797 | Activity (Glycine max [9]): 8753 cpm | Activity (Cucurbita pepo [10]): 73 | Activity (Cucurbita pepo [11]): 13 | Activity (Vitis vinifera [12]): 66 | Activity (Phaseolus vulgaris [13]): 2814 cpm | Activity (Cucumis sativus): 10667 cpm | Activity (Phaseolus vulgaris [14]): 145 | Activity (Cucurbita pepo [15]): 3731 cpm | Activity (Phaseolus vulgaris [16]): 6051 cpm | Activity (Phaseolus vulgaris [17]): 5038 cpm | Activity (Vitis vinifera [18]): 36 | Activity (Glycine max [19]): 136 | Activity (Phaseolus vulgaris [20]): 5901 cpm | Activity (Glycine max [21]): 16472 cpm | Activity (Glycine max [22]): 172 | Activity (Glycine max [23]): 324 | Activity (Cucurbita pepo [24]): 1323 cpm
